Screens (PubChem)
Hits are enriched below; roughly 2.5% of the tested compounds scored in any of these assays.
SENP8 block-1 = SENP8 protease inhibitors, primary screen, biochemical, luminescence. purified SENP8, Z-RLRGG-aminoluciferin cleavage. actives 1.2% (n = 330,000). AID 2540, 2010. inhibition, % at 10 µM. Sentrin-specific protease 8 (Homo sapiens), Q96LD8; in the data active = inhibition above about 50%
Target sequence (Q96LD8 whole entry, looked up): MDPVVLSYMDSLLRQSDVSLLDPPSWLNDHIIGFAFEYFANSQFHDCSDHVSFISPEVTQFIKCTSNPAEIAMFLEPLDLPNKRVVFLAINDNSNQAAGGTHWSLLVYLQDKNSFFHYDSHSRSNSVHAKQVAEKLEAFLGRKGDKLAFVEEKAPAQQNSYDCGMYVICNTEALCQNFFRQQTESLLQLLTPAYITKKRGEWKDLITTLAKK
SENP1 FRET inh = human SENP1 catalytic domain inhibitors, primary screen, biochemical, FRET, uHTS; actives 0.21% (n = 360,000); AID 624204, 2012; recombinant SENP1 catalytic domain, CyPet-SUMO1-YPet FRET cleavage; inhibition, % at 10 µM;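 active = inhibition at least 30% at 10 µM, raw YFP signal under a set limit, fluorescence ratio 0.5 to 1.5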
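material = recombinant human SENP1 catalytic domain, His6-tagged | quantity = 20 pM enzyme | reagent = 25 nM SUMO1 FRET substrate | compound dosing = 10 µM single point, 0.5% DMSO | timing = 50 min enzyme reaction, room temperature, light-protected | detection = FRET, CFP and YFP emission | control set = no-enzyme low, enzyme-DMSO high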
SENP6 block = SENP6 protease inhibitors, primary screen, biochemical, luminescence, uHTS. Sentrin-specific protease 6 (Homo sapiens), Q9GZR1. inhibition, % at 10 µM. actives 1.8% (n = 330,000). Recombinant SENP6 catalytic domain, aminoluciferin luminescence;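 active = inhibition above about 50% at the single tested dose, limit read from the data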
SENP8 block-2 = human SENP8 protease inhibitors, primary screen, biochemical, fluorescence, Nedd8 protein substrate, uHTS; Sentrin-specific protease 8 (Homo sapiens), Q96LD8; recombinant SENP8; inhibition, % at 20 µM; actives 0.64% (n = 360,000); AID 602440, 2012; in the data active = inhibition mostly above about 40%, no sharp cut-off; inactive = mostly below about 27%
SENP7 block = SENP7 protease inhibitors, primary screen, biochemical, luminescence, uHTS; Sentrin-specific protease 7 (Homo sapiens), Q9BQF6; recombinant SENP7, Z-RLRGG-aminoluciferin luminescence, 40 min; inhibition, % at 5 µM; actives 1.5% (n = 330,000); AID 434973, 2010;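 active = inhibition above about 50% at the single test dose, limit read from the data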
SENP8 conf = SENP8 protease inhibitors, retest, confirmation, biochemical, luminescence, single concentration | Recombinant SENP8, Z-RLRGG-aminoluciferin luminescence, 60 min | inhibition, % at 12.5 µM | shares compounds with SENP7 block | actives 40% (n = 6,200);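 active = mean inhibition across replicates above about 50%, limit read from the data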
SENP6 conf = SENP6 protease inhibitors, confirmation, biochemical, luminescence, single concentration; recombinant SENP6, Z-RLRGG-aminoluciferin luminescence; AID 488915, 2010; shares compounds with SENP7 block; actives 58% (n = 6,200); inhibition, % at 12.5 µM
SENP7 confirm = SENP7 protease inhibitors, retest, confirmation, biochemical, luminescence, single concentration; actives 69% (n = 6,200); inhibition, % at 12.5 µM; shares compounds with SENP7 block; recombinant SENP7, Z-RLRGG-aminoluciferin luminescence, 40 min
Casp3 SENP sel = caspase-3 protease inhibitors, confirmation, selectivity assay for SENP inhibitor project, biochemical, single concentration | shares compounds with SENP7 block | actives 60% (n = 6,200) | inhibition, % at 12.5 µM | purified caspase-3, Z-DEVD-aminoluciferin luminescence, 60 min;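 active = mean inhibition above about 50%, limit read from the data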
Target sequence (P42574 28-227 limits assumed): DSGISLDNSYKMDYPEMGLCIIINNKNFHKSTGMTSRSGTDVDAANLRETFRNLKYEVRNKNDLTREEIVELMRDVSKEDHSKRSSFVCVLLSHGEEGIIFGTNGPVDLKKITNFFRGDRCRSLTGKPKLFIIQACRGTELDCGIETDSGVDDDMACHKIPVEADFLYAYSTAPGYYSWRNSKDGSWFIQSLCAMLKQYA
Luc interf = interferes with luciferase luminescence in SENP counter-screen | actives 39% (n = 6,200) | inhibition, % at 12.5 µM | shares compounds with SENP7 block | Pre-incubated SENP8/Z-RLRGG-aminoluciferin, luciferase luminescence interference;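 active = mean inhibition above about 50% when retested at one dose, limit read from the data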
Large screens that a line does not name were inactive (follow-up assays come after a bar, where shown); ! = a repeat was not active.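 Rule for the calls, unless noted: active = mean inhibition above about 50% in the one-dose retest (limit read from the data); inactive = the rest.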

O=C(Nc1ccccc1)Nc1ccccc1C(=O)NCc1ccccc1	SENP7 block 52 | SENP8 conf inactive | SENP6 conf inactive | SENP7 confirm 74 | Casp3 SENP sel inactive | Luc interf inactive
COCCNC(=O)C1CCCN(Cc2cccc(C#N)c2)CC1 (stereo not given)	none (no result: SENP8 block-1, SENP6 block, SENP7 block)
C#CCOC(=O)C(NC(=O)c1ccccc1)=C1CCCCC1	none
O=C(C=Cc1ccccc1)Nc1ccccc1	none (no result: SENP8 block-1, SENP6 block, SENP7 block)
O=C(COc1ccccc1)Nc1ccc(Cl)cn1	none
CCCCCCCCCCC(C(=O)O)C1(C(=O)O)CCC(=O)O1 (stereo not given)	none (no result: SENP8 block-1, SENP6 block, SENP7 block)
Cc1c(Cc2ccccc2)c(=O)n2c([nH]c3ccccc32)c1C#N	SENP6 block 52 | SENP8 conf inactive | SENP6 conf inactive | SENP7 confirm inactive | Casp3 SENP sel inactive | Luc interf inactive
CCOc1ccc(N/C=C/C(=O)c2ccccc2)c([N+](=O)[O-])c1	SENP8 block-1 97, SENP6 block 98, SENP7 block 101 | SENP8 conf 94 | SENP6 conf 95 | SENP7 confirm 80 | Casp3 SENP sel 97 | Luc interf inactive
CC1(C)CC(=O)c2sc(NC(=O)c3cccs3)nc2C1	SENP8 block-1 52, SENP6 block 80, SENP7 block 66 | SENP8 conf 63 | SENP6 conf 64 | SENP7 confirm 88 | Casp3 SENP sel 87 | Luc interf inactive
COc1ccc(CCNC(=O)c2ccc3c(c2)NC(=O)C(CSCc2cc(C)ccc2C)N3)cc1OC (stereo not given)	none (no result: SENP1 FRET inh, SENP8 block-2)
COc1cccc2cc(-c3ccccc3)oc12	none
COc1oc(-c2ccccc2C)nc1C(F)(F)F	none
O=C(Nc1cccc(F)c1)Nc1ccc2c(c1)CCC2	SENP6 block 63, SENP7 block 72 | SENP8 conf inactive | SENP6 conf inactive | SENP7 confirm 78 | Casp3 SENP sel inactive | Luc interf inactive
CCC(=O)Nc1c(C#N)c2nc3ccccc3nc2n1-c1ccccc1C	SENP6 block 55 | SENP8 conf inactive | SENP6 conf inactive | SENP7 confirm inactive | Casp3 SENP sel inactive | Luc interf inactive
O=[N+]([O-])c1ccccc1/C=C/c1ccc2ccccc2n1	SENP8 block-1 85, SENP6 block 88, SENP7 block 82 | SENP8 conf 94 | SENP6 conf 93 | SENP7 confirm 100 | Casp3 SENP sel 79 | Luc interf inactive
Cc1ccc(NC(=O)c2cc(C)n(-c3cccc(C)c3)c2C)cc1	none
CSc1nc2ccc(NC(=O)c3ccc(=O)n(C)n3)cc2s1	SENP8 block-1 71, SENP6 block 92, SENP7 block 84 | SENP8 conf inactive | SENP6 conf inactive | SENP7 confirm 61 | Casp3 SENP sel 55 | Luc interf inactive
CCCNC(=O)c1ccc(-c2nc3ccccc3s2)s1	SENP8 block-1 84, SENP6 block 89, SENP7 block 87 | SENP8 conf inactive | SENP6 conf 86 | SENP7 confirm 99 | Casp3 SENP sel 55 | Luc interf inactive
COc1ccc(CNC(=O)Cn2c(=O)n(CC(=O)N3CCCCC3)c(=O)c3sccc32)cc1	none
Cc1cc(C)cc(N2CCCn3c2nc2c3c(=O)n(CC(=O)OCc3ccccc3)c(=O)n2C)c1	SENP7 block 55 | SENP8 conf inactive | SENP6 conf inactive | SENP7 confirm inactive | Casp3 SENP sel inactive | Luc interf inactive
CCOc1ccc(/C=C/C(=O)c2ccccc2)cc1	SENP8 block-1 70, SENP6 block 76, SENP7 block 83 | SENP8 conf inactive | SENP6 conf 83 | SENP7 confirm 88 | Casp3 SENP sel inactive | Luc interf 80
C(=C\c1nc(-c2ccccc2)no1)/c1ccccc1	SENP8 block-1 75, SENP6 block 84, SENP7 block 85 | SENP8 conf 75 | SENP6 conf 82 | SENP7 confirm 94 | Casp3 SENP sel 65 | Luc interf 59
COc1ccc(C(=O)/C=C/Nc2cc(C)ccn2)cc1	SENP8 block-1 95, SENP6 block 95, SENP7 block 95 | SENP8 conf inactive | SENP6 conf 99 | SENP7 confirm 103 | Casp3 SENP sel 96 | Luc interf inactive
COc1ccc(NC(=O)CCNS(=O)(=O)c2cccc3nonc23)cc1	none
O=C1C(=Cc2ccc(F)cc2)Cc2ccccc21	none (no result: SENP8 block-1, SENP6 block, SENP7 block)
O=C(CCCOc1ccc(Cl)cc1Cl)Nc1ccccc1C(=O)O	SENP8 block-1 71, SENP6 block 86 | SENP8 conf 83 | SENP6 conf 82 | SENP7 confirm 90 | Casp3 SENP sel 64 | Luc interf 82
O=C1CCCC(O)=C1N=Nc1ccc(C(=O)O)cc1	none
Cc1ccc(C(=O)Nc2nc3ccccc3s2)s1	SENP8 block-1 73, SENP6 block 91, SENP7 block 85 | SENP8 conf 57 | SENP6 conf 83 | SENP7 confirm 97 | Casp3 SENP sel 76 | Luc interf inactive
COc1ncccc1-c1nnn(-c2ccc(F)cc2)n1	SENP8 block-1 67, SENP6 block 73, SENP7 block 70 | SENP8 conf 71 | SENP6 conf 75 | SENP7 confirm 93 | Casp3 SENP sel 81 | Luc interf 69
CC(C)(C)c1ccc(/C=N/Nc2ccc(C(=O)O)cc2)cc1	SENP8 block-1 96, SENP6 block 100, SENP7 block 99 | SENP8 conf 100 | SENP6 conf 101 | SENP7 confirm 104 | Casp3 SENP sel 94 | Luc interf 99
O=C(CSc1nnc(C2CC2)n1CC1CCCO1)Nc1ccc(Cl)cc1 (stereo not given)	none
